In brackets after ≈: the same amount, converted by molar mass.
How the values were obtained:
Echinochloa crus-galli [1] = experiment: Phytogrowth-inhibitory activity against Echinochloa crus-galli assessed as inhibition of radicle growth at 100 ug/ml incubated in dark at 27 degC measured after 48 hrs; assay type: functional; conditions: read-out: GI
Method in brief: (§1)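 Samples in MeOH-H2O (1:1) were added to Petri dishes and air-dried, giving a final 100 µg/ml. Solvent-only dishes served as negative controls and 2,4-D as positive control. Dishes were kept dark at 27°. Radicle length was read at 24 h for A. leucocarpus and 48 h for E. crus-galli. Results are % of untreated control, 4 replicates × 20 seedlings, with ANOVA/Duncan.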

[2] = test system: Amaranthus hypochondriacus; experiment: Phytogrowth-inhibitory activity against Amaranthus hypochondriacus assessed as inhibition of seed germination incubated in dark at 27 degC measured after 24 hrs; assay type: functional, organism-based
Method in brief: (§2)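 Seeds in Petri dishes with test sample applied in MeOH-H2O (1:1), solvent air-dried before use. Kept in the dark at 27°: 24 h for Amaranthus, 48 h for E. crus-galli. Germination percentage and radicle length scored. Controls: 2,4-D positive, solvent-only negative. Germination IC50 from linear regression; radicle-growth IC50 from probit analysis.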

A-431 = experiment: Cytotoxicity against human A431 cells; assay type: functional; conditions: read-out: ED50 (the source's name)
Method in brief: (§3)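 Cell lines obtained from ATCC and tested in vitro following an earlier cytotoxicity protocol. The value is reported as ED50.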

Lu1 = experiment: Cytotoxicity against human Lu1 cells; assay type: functional; conditions: read-out: ED50 (the source's name)
Method in brief: (§4)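 Cell lines established from primary human tumors at a university surgical oncology division and tested in vitro following an earlier cytotoxicity protocol. The value is reported as ED50.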

[3] = (§5) Displacement of [3H]PDBu from protein kinase C in calf brain homogenate by scintillation counting; assay type: tissue-based, Bos taurus
Method in brief: (§6)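 Incubation mix contained 50 mM Tris/HCl (pH 7.4), 1 mM CaCl2, 39.2 nM [3H]PDBu, 50 µg/ml calf brain homogenate as the protein kinase C source, and compound in DMSO. Tubes ran 1 h at ambient temperature, then were filtered onto glass fiber and counted. Nonspecific binding was taken as the part not displaced by 100-fold excess unlabelled PDBu. Curve used five-fold dilutions from 200 to 0.32 µg/ml, 4 replicates.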

Bos taurus = organism: Bos taurus; experiment: as §5; assay type: tissue-based; method in brief: as §6
Echinochloa crus-galli [4] = experiment: Phytogrowth-inhibitory activity against Echinochloa crus-galli assessed as inhibition of seed germination incubated in dark at 27 degC measured after 48 hrs; assay type: functional, organism-based; method in brief: as §2
[5] = Cytotoxicity against drug-resistant human KBV1 cells; assay type: functional; conditions: KB-V1, read-out: ED50 (the source's name)
[6] = test system: Amaranthus hypochondriacus; experiment: Phytogrowth-inhibitory activity against Amaranthus hypochondriacus assessed as inhibition of radicle growth at 100 ug/ml incubated in dark at 27 degC measured after 24 hrs; assay type: functional; conditions: read-out: GI; method in brief: as §1
Col2 = experiment: Cytotoxicity against human Col2 cells; assay type: functional; conditions: read-out: ED50 (the source's name); method in brief: as §4
ZR-75-1 = experiment: Cytotoxicity against human ZR-75-1 cells; assay type: functional; conditions: read-out: ED50 (the source's name); method in brief: as §3
P388 = experiment: Cytotoxicity against mouse P388 cells; assay type: functional; conditions: read-out: ED50 (the source's name); method in brief: as §3
Echinochloa crus-galli [7] = experiment: Phytogrowth-inhibitory activity against Echinochloa crus-galli assessed as inhibition of radicle growth incubated in dark at 27 degC measured after 48 hrs; assay type: functional, organism-based; method in brief: as §2
Staphylococcus aureus = experiment: Antibacterial activity against Staphylococcus aureus ATCC 25923 by agar diffusion technique; assay type: functional
HT-1080 = experiment: Cytotoxicity against human HT1080 cells; assay type: functional; conditions: read-out: ED50 (the source's name); method in brief: as §3
[8] = Cytotoxicity against human BC1 cells; assay type: functional; conditions: read-out: ED50 (the source's name); method in brief: as §4
[9] = test system: Amaranthus hypochondriacus; experiment: Stimulation of Amaranthus hypochondriacus radicle growth at 1 ug/ml incubated in dark at 27 degC measured after 24 hrs relative to control; assay type: functional
Method in brief: (§7)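 Petri-dish seed assay at 1 µg/ml, with sample in MeOH-H2O (1:1) air-dried before seeding. Held in the dark at 27° and scored at 24 h (Amaranthus) or 48 h (E. crus-galli). Radicle growth expressed relative to untreated controls.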

KB = experiment: Cytotoxicity against human KB cells; assay type: functional; conditions: read-out: ED50 (the source's name); method in brief: as §3
SK-MEL-2 = experiment: Cytotoxicity against human SK-MEL-2 cells; assay type: functional; conditions: read-out: ED50 (the source's name); method in brief: as §4
[10] = test system: Amaranthus hypochondriacus; experiment: Phytogrowth-inhibitory activity against Amaranthus hypochondriacus assessed as inhibition of radicle growth incubated in dark at 27 degC measured after 24 hrs; assay type: functional, organism-based; method in brief: as §2
[11] = Toxicity in brine shrimp assessed as lethality; assay type: organism-based; conditions: artemia, in vivo
Echinochloa crus-galli [12] = experiment: Stimulation of Echinochloa crus-galli radicle growth at 1 ug/ml incubated in dark at 27 degC measured after 48 hrs relative to control; assay type: functional; method in brief: as §7
LNCaP = experiment: Cytotoxicity against human LNCAP cells; assay type: functional; conditions: read-out: ED50 (the source's name); method in brief: as §3

With `CCCCC[C@H]1CCCCCCCCCC(=O)O[C@H]2[C@H](O)[C@@H](CO)O[C@@H](O[C@H]3[C@H](O1)O[C@H](C)[C@H](O)[C@@H]3O)[C@@H]2O[C@@H]1O[C@@H](C)[C@H](OC(=O)[C@@H](C)CC)[C@@H](O[C@@H]2O[C@@H](C)[C@H](O)[C@@H](O)[C@H]2O)[C@H]1OC(=O)[C@@H](C)CC` [TRICOLORIN A] the inhibition of growth at 100 µg/mL (Echinochloa crus-galli [1]) was 78.8%, the IC50 [2] was 152 µg/mL (≈ 149 µM) and the EC50 (A-431) was 10.3 µg/mL (≈ 10.1 µM). For the same molecule, the EC50 (Lu1) was 5.5 µg/mL (≈ 5.38 µM), the IC50 [3] was 44.1 µg/mL (≈ 43.1 µM) and the Activity (Bos taurus) was “Dose-dependent effect”. It also gave an IC50 (Echinochloa crus-galli [4]) of 36.9 µg/mL (≈ 36.1 µM), an EC50 [5] of over 20 µg/mL and an inhibition of growth at 100 µg/mL [6] of 68.3%. It also gave an EC50 (Col2) of 8.9 µg/mL (≈ 8.7 µM), an EC50 (ZR-75-1) of 8.1 µg/mL (≈ 7.92 µM) and an EC50 (P388) of 2.2 µg/mL (≈ 2.15 µM). The Activity (Echinochloa crus-galli [7]) was “Dose-dependent effect”, the IC50 (Echinochloa crus-galli [7]) was 12.6 µg/mL (≈ 12.3 µM) and the MIC (Staphylococcus aureus) was 1.8 µg/mL (≈ 1.76 µM). It also gave an EC50 (HT-1080) of 6.3 µg/mL (≈ 6.16 µM), an EC50 [8] of 2.2 µg/mL (≈ 2.15 µM) and an Activity [9] of 4%. The EC50 (KB) was over 20 µg/mL, the EC50 (SK-MEL-2) was 7.6 µg/mL (≈ 7.43 µM) and the Activity [10] was “Dose-dependent effect”. The IC50 [10] was 37 µg/mL (≈ 36.2 µM), the LC50 [11] was 18.2 µg/mL (≈ 17.8 µM) and the Activity (Echinochloa crus-galli [12]) was 4%. The EC50 (LNCaP) was 5.8 µg/mL (≈ 5.67 µM).

For `O=C(O)COc1ccc(Cl)cc1Cl` [2,4-DICHLOROPHENOXYACETIC ACID], the Activity [9] was 4% and the Activity (Echinochloa crus-galli [12]) was 4%.
